According to ChEMBL document CHEMBL3352270, “Antimalarial activity of abietane ferruginol analogues possessing a phthalimide group” (Bioorg Med Chem Lett, 2014):
≈ marks a conversion by molar mass, not a printed value.

Columns and labels:
[1] = test system: Plasmodium falciparum; assay: microbe, parasite or virus in culture; format: functional, organism-based; settings: 3D7, 72 h
[2] = test system: HepG2; assay: Cytotoxicity against human HepG2 cells; format: functional, cell-based
[3] = test system: Raji; assay: Cytotoxicity against human Raji cells; format: functional, cell-based
[4] = test system: BJ; assay: Cytotoxicity against human BJ cells; format: ADME, cell-based
[5] = test system: HEK293; assay: Cytotoxicity against HEK293 cells; format: functional, cell-based; settings: Homo sapiens
[6] = test system: Plasmodium falciparum; assay: microbe, parasite or virus in culture; format: functional, organism-based; settings: K1, 72 h
[7] = Selectivity index, ratio of cytotoxic EC50 against human cells to EC50 for Plasmodium falciparum 3D7; settings: human cells (cell line not named)
[8] = Selectivity index, ratio of cytotoxic EC50 against human cells to EC50 for Plasmodium falciparum K1; settings: human cells (cell line not named)
[9] = test system: Plasmodium falciparum; assay: Antimalarial activity against Plasmodium falciparum K1; format: functional, organism-based
Procedure, shortened: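 Chloroquine-resistant K1 strain of P. falciparum; […].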

[10] = test system: Plasmodium falciparum; assay: Antimalarial activity against Plasmodium falciparum D10; format: functional
[11] = Selectivity index, ratio of cytotoxicity against CHO cells to IC50 for Plasmodium falciparum K1; format: toxicity, cell-based; settings: hamster, read-out: Selectivity Index
[12] = Selectivity index, ratio of cytotoxicity against CHO cells to IC50 for Plasmodium falciparum D10; format: toxicity, cell-based; settings: hamster, read-out: Selectivity Index
[13] = Selectivity index, ratio of cytotoxicity against human HepG2 cells to IC50 for Plasmodium falciparum K1; format: toxicity, cell-based; settings: read-out: Selectivity Index
[14] = Selectivity index, ratio of cytotoxicity against human HepG2 cells to IC50 for Plasmodium falciparum D10; format: toxicity, cell-based; settings: read-out: Selectivity Index
[15] = test system: Plasmodium falciparum; assay: Antimalarial activity against Plasmodium falciparum D6; format: functional, organism-based
[16] = test system: Plasmodium falciparum; assay: Antimalarial activity against chloroquine-sensitive Plasmodium falciparum D6; format: functional, organism-based
[17] = test system: Plasmodium falciparum; assay: Antimalarial activity against chloroquine-resistant Plasmodium falciparum W2; format: functional, organism-based
[18] = test system: Plasmodium falciparum; assay: Antimalarial activity against chloroquine-resistant Plasmodium falciparum K1; format: functional, organism-based
[19] = Selectivity index, ratio of cytotoxicity against rat L6 cells to IC50 for Plasmodium falciparum K1; format: toxicity, cell-based; settings: read-out: Selectivity Index

Compound | EC50 [1] | EC50 [2] | EC50 [3] | EC50 [4] | EC50 [5] | EC50 [6] | selectivity ratio [7] | selectivity ratio [8] | IC50 [9] | IC50 [10] | selectivity ratio [11] | selectivity ratio [12] | selectivity ratio [13] | selectivity ratio [14] | IC50 [15] | IC50 [16] | IC50 [17] | IC50 [18] | selectivity ratio [19]
CCN(CC)CCCC(C)Nc1ccnc2cc(Cl)ccc12 (stereo not given) [CHLOROQUINE] | 0.023 µM | > 25 µM | > 25 µM | > 25 µM | > 25 µM | 0.69 µM |  |  |  |  |  |  |  |  |  |  |  |  | 
CC(C)=CCC[C@]1(C)C=Cc2c(O)c3c(c(CC=C(C)C)c2O1)O[C@]12C(=C[C@@H]4C[C@H]1C(C)(C)O[C@@]2(C/C=C(/C)C(=O)O)C4=O)C3=O [GAMBOGIC ACID] |  | < 2 µM | 0.24 µM | 0.21 µM | 0.21 µM |  |  |  |  |  |  |  |  |  |  |  |  |  | 
CC(=O)Oc1cc2c(cc1C(C)C)CC[C@H]1[C@](C)(CN3C(=O)c4ccccc4C3=O)CCC[C@]21C | 2.09 µM | > 25 µM | > 25 µM | > 25 µM | > 25 µM | 15 µM | > 12 |  |  |  |  |  |  |  |  |  |  |  | 
CC(=O)Oc1cc2c(cc1C(C)C)CC[C@H]1[C@](C)(CN3C(=O)c4c(Cl)c(Cl)c(Cl)c(Cl)c4C3=O)CCC[C@]21C | 15 µM | > 25 µM | > 25 µM | > 25 µM | > 25 µM | 15 µM |  |  |  |  |  |  |  |  |  |  |  |  | 
CC(C)c1cc2c(cc1O)[C@@]1(C)CCC[C@@](C)(CN3C(=O)c4c(Cl)c(Cl)c(Cl)c(Cl)c4C3=O)[C@@H]1CC2 | 15 µM | > 25 µM | > 25 µM | > 25 µM | > 25 µM | 15 µM |  |  |  |  |  |  |  |  |  |  |  |  | 
CC(C)c1cc2c(cc1O)[C@@]1(C)CCC[C@@](C)(C=O)[C@@H]1CC2 [18-OXOFERRUGINOL] | 15 µM | > 25 µM | > 25 µM | > 25 µM | > 25 µM | 15 µM |  |  |  |  |  |  |  |  |  |  |  |  | 
CC(=O)Oc1cc2c(cc1C(C)C)C(=O)C[C@H]1[C@](C)(CN3C(=O)c4c(Cl)c(Cl)c(Cl)c(Cl)c4C3=O)CCC[C@]21C | 15 µM | > 25 µM | > 25 µM | > 25 µM | > 25 µM | 15 µM |  |  |  |  |  |  |  |  |  |  |  |  | 
CC(=O)c1cc2c(cc1C(C)C)CC[C@H]1[C@](C)(CN3C(=O)c4ccccc4C3=O)CCC[C@]21C | 0.086 µM | > 25 µM | > 25 µM | > 25 µM | > 25 µM | 0.201 µM | > 290 | > 124 |  |  |  |  |  |  |  |  |  |  | 
CC(C)c1cc2c(cc1O)[C@@]1(C)CCC[C@@](C)(CN3C(=O)c4ccccc4C3=O)[C@@H]1CC2 | 15 µM | > 25 µM | > 25 µM | > 25 µM | > 25 µM | 4 µM |  | > 6.3 |  |  |  |  |  |  |  |  |  |  | 
CC(C)c1cc2c(cc1O)[C@@]1(C)CCCC(C)(C)[C@@H]1CC2 [FERRUGINOL] | 2.47 µM | > 25 µM | 11.5 µM | 19.6 µM | > 25 µM | 1.33 µM | 4.6 | 8.6 | < 1 µg/mL | < 1 µg/mL | > 65 | > 65 | > 65 | > 65 | 1.95 µg/mL (≈ 6.81 µM) | 4.2 µg/mL (≈ 14.7 µM) | 3.5 µg/mL (≈ 12.2 µM) | 0.9 µM | 15.6
CC(=O)Oc1cc2c(cc1C(C)C)/C(=N/NS(=O)(=O)c1ccc(C)cc1)C[C@H]1[C@](C)(CN3C(=O)c4c(Cl)c(Cl)c(Cl)c(Cl)c4C3=O)CCC[C@]21C | 15 µM | > 25 µM | > 25 µM | > 25 µM | > 25 µM | 15 µM |  |  |  |  |  |  |  |  |  |  |  |  | 
CC(C)c1cc2c(cc1O)[C@@]1(C)CCC[C@@](C)(CN)[C@@H]1CC2 | 6.67 µM | > 25 µM | > 25 µM | 17.4 µM | > 25 µM | 15 µM | 2.6 |  |  |  |  |  |  |  |  |  |  |  | 
CC(C)c1ccc2c(c1)CC[C@H]1[C@](C)(CN3C(=O)c4ccccc4C3=O)CCC[C@]21C | 1.36 µM | > 25 µM | > 25 µM | > 25 µM | > 25 µM | 15 µM | > 18.4 |  |  |  |  |  |  |  |  |  |  |  | 
